According to ChEMBL document CHEMBL1126896, “Preparation and anti-HIV activity of O-acylated heparin and dermatan sulfate derivatives with low anticoagulant effect” (J Med Chem, 1993):

Assays:
HuT78 [1] = assay: Giant-cell formation between persistently HIV-1 infected HUT-78 cells and uninfected MOLT-4 cells; type: functional, cell-based
Outline: (§1)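 MOLT-4 cells were co-cultured with an equal number of HUT-78 cells persistently infected with HIV-1 IIIB or HIV-2 ROD, with varying compound concentrations. Syncytia were counted by flow cytofluorography after 24 h. EC50 is the concentration giving 50% protection against giant-cell formation.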

HuT78 [2] = assay: Giant-cell formation between persistently HIV-2 infected HUT-78 cells and uninfected MOLT-4 cells; type: functional, cell-based; outline: as §1
[3] = In vitro anticoagulant activity determined by clotting test of activated partial thromboplastin time (APTT) on a pool of human plasma; type: functional
Outline: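 Activated partial thromboplastin time clotting test on pooled human plasma, run on an automatic coagulometer. Activities were calculated according to the European Pharmacopoeia.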

MT4 [4] = assay: Effective concentration to achieve 50% protection of MT-4 cells against the cytopathic effect of HIV-1; type: functional, cell-based
MT4 [5] = assay: Effective concentration to achieve 50% protection of MT-4 cells against the cytopathic effect of HIV-2; type: functional, cell-based
MT4 [6] = assay: Selectivity index for CC50 (cytotoxic concentration based on the reduction of the viability of mock-infected MT-4 cells) to that of EC50 against HIV-1; type: functional
Outline: (§2)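 MT-4 cells at 3 × 10^5 cells/mL were infected with HIV-1 IIIB or HIV-2 ROD at 100 CCID50/mL, or mock-infected, alongside serial compound dilutions. Viability was read by MTT after 5 days at 37 °C. CC50 comes from mock-infected cells and EC50 from protection against cytopathicity. Index = CC50/EC50.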

MT4 [7] = assay: Selectivity index for CC50 (cytotoxic concentration based on reduction of viability of mock-infected MT-4 cells) to that of EC50 against HIV-2; type: functional; outline: as §2
[8] = Homo sapiens, HuT78, read-out: EC50
[9] = Homo sapiens, MT4, read-out: EC50

SMILES	EC50 (HuT78 [1]; hut78) [µg/mL]	EC50 (HuT78 [2]; [8]) [µg/mL]	APTT [3] [IU mg-1]	EC50 (MT4 [4]; mt4) [µg/mL]	EC50 (MT4 [5]; mt4) [µg/mL]	Selectivity index (MT4 [6])	Selectivity index (MT4 [7])	EC50 (HuT78 [1]; [8]) [µg/mL]	EC50 (MT4 [4]; [9]) [µg/mL]	EC50 (MT4 [5]; [9]) [µg/mL]	EC50 (HuT78 [2]; hut78) [µg/mL]
O=C([O-])/C=C(\CO)OC1OC(COS(=O)(=O)[O-])C(OC2OC(C(=O)[O-])C(OC3OC(COS(=O)(=O)[O-])C(OC4OC(C(=O)[O-])C(OC5OC(COS(=O)(=O)[O-])C(O)C(O)C5NS(=O)(=O)[O-])C(O)C4OS(=O)(=O)[O-])C(O)C3NS(=O)(=O)[O-])C(O)C2OS(=O)(=O)[O-])C(O)C1NS(=O)(=O)[O-].[Na+].[Na+].[Na+].[Na+].[Na+].[Na+].[Na+].[Na+].[Na+].[Na+].[Na+] (stereo in doubt; 3a)	> 200	> 200	5	0.52	77	>961	318	–	–	–	–
C/C=C\COC(=O)/C=C(\CO)OC1OC(COS(=O)(=O)[O-])C(OC2OC(C(=O)OC/C=C/C)C(OC3OC(COS(=O)(=O)[O-])C(OC4OC(C(=O)OC/C=C/C)C(OC5OC(COS(=O)(=O)[O-])C(O)C(O)C5NS(=O)(=O)[O-])C(O)C4OS(=O)(=O)[O-])C(O)C3NS(=O)(=O)[O-])C(O)C2OS(=O)(=O)[O-])C(O)C1NS(=O)(=O)[O-].[Na+].[Na+].[Na+].[Na+].[Na+].[Na+].[Na+].[Na+] (stereo not given)	–	1	3	–	–	>5000	>384	10	0.1	1.3	–
C=CCCOC(=O)/C=C(\CO)OC1OC(COS(=O)(=O)[O-])C(OC2OC(C(=O)OCCC=C)C(OC3OC(COS(=O)(=O)[O-])C(OC4OC(C(=O)OCCC=C)C(OC5OC(COS(=O)(=O)[O-])C(O)C(O)C5NS(=O)(=O)[O-])C(O)C4OS(=O)(=O)[O-])C(O)C3NS(=O)(=O)[O-])C(O)C2OS(=O)(=O)[O-])C(O)C1NS(=O)(=O)[O-].[Na+].[Na+].[Na+].[Na+].[Na+].[Na+].[Na+].[Na+] (stereo not given)	–	2	3	–	–	>833	>208	90	0.6	2.4	–
CCCCCC(=O)OC/C(=C\C(=O)[O-])OC1OC(COS(=O)(=O)[O-])C(OC2OC(C(=O)[O-])C(OC3OC(COS(=O)(=O)[O-])C(OC4OC(C(=O)[O-])C(OC5OC(CS(=O)(=O)[O-])C(O)C(OC(=O)CCCCC)C5NS(=O)(=O)[O-])C(OC(=O)CCCCC)C4OS(=O)(=O)[O-])C(OC(=O)CCCCC)C3NS(=O)(=O)[O-])C(OC(=O)CCCCC)C2OS(=O)(=O)[O-])C(OC(=O)CCCCC)C1NS(=O)(=O)[O-].[Na+].[Na+].[Na+].[Na+].[Na+].[Na+].[Na+].[Na+].[Na+].[Na+].[Na+] (stereo in doubt; 3g)	6	–	–	–	0.8	–	>650	–	–	–	75
CCCCCCCCOC(=O)/C=C(\CO)OC1OC(COS(=O)(=O)[O-])C(OC2OC(C(=O)OCCCCCCCC)C(OC3OC(COS(=O)(=O)[O-])C(OC4OC(C(=O)OCCCCCCCC)C(OC5OC(COS(=O)(=O)[O-])C(O)C(O)C5NS(=O)(=O)[O-])C(O)C4OS(=O)(=O)[O-])C(O)C3NS(=O)(=O)[O-])C(O)C2OS(=O)(=O)[O-])C(O)C1NS(=O)(=O)[O-].[Na+].[Na+].[Na+].[Na+].[Na+].[Na+].[Na+].[Na+] (stereo in doubt; 7g)	4	–	6	0.59	0.5	>833	>1000	–	–	–	20
CCCCCC(=O)OC/C(=C\C(=O)[O-])OC1OC(COS(=O)(=O)[O-])C(OC2OC(C(=O)[O-])C(OC3OC(COS(=O)(=O)[O-])C(OC4OC(C(=O)[O-])C(OC5OC(CS(=O)(=O)[O-])C(O)C(OC(=O)CCCCC)C5NS(=O)(=O)[O-])C(OC(=O)CCCCC)C4OS(=O)(=O)[O-])C(OC(=O)CCCCC)C3NS(=O)(=O)[O-])C(OC(=O)CCCCC)C2OS(=O)(=O)[O-])C(OC(=O)CCCCC)C1NS(=O)(=O)[O-].[Na+].[Na+].[Na+].[Na+].[Na+].[Na+].[Na+].[Na+].[Na+].[Na+].[Na+] (stereo in doubt; 3j)	2	–	–	0.4	–	>1250	–	–	–	–	10
CCCCCC(=O)OCC1OC(OC2C(C(=O)[O-])OC(OC3C(NC(C)=O)C(OC4C(C(=O)[O-])OC(C)C(OC(=O)CCCCC)C4O)OC(COC(=O)CCCCC)C3OS(=O)(=O)[O-])C(OC(=O)CCCCC)C2OC(=O)CCCCC)C(NC(C)=O)C(OC)C1OS(=O)(=O)[O-].[Na+].[Na+].[Na+].[Na+] (stereo not given)	–	–	3.4	–	–	4	17.5	41	19.4	5.4	–
CCCCCC(=O)OC/C(=C\C(=O)[O-])OC1OC(COS(=O)(=O)[O-])C(OC2OC(C(=O)[O-])C(OC3OC(COS(=O)(=O)[O-])C(OC4OC(C(=O)[O-])C(OC5OC(CS(=O)(=O)[O-])C(O)C(OC(=O)CCCCC)C5NS(=O)(=O)[O-])C(OC(=O)CCCCC)C4OS(=O)(=O)[O-])C(OC(=O)CCCCC)C3NS(=O)(=O)[O-])C(OC(=O)CCCCC)C2OS(=O)(=O)[O-])C(OC(=O)CCCCC)C1NS(=O)(=O)[O-].[Na+].[Na+].[Na+].[Na+].[Na+].[Na+].[Na+].[Na+].[Na+].[Na+].[Na+] (stereo in doubt; 3i)	–	–	–	–	0.3	>2600	>1666	–	–	–	13
CCCC(=O)OC/C(=C\C(=O)[O-])O[C@H]1O[C@H](COS(=O)(=O)[O-])[C@@H](O[C@@H]2O[C@@H](C(=O)[O-])[C@@H](O[C@H]3O[C@H](COS(=O)(=O)[O-])[C@@H](O[C@@H]4O[C@@H](C(=O)[O-])[C@@H](O[C@H]5O[C@H](CS(=O)(=O)[O-])[C@@H](O)[C@H](OC(=O)CCC)[C@H]5NS(=O)(=O)[O-])[C@H](OC(=O)CCC)[C@H]4OS(=O)(=O)[O-])[C@H](OC(=O)CCC)[C@H]3NS(=O)(=O)[O-])[C@H](OC(=O)CCC)[C@H]2OS(=O)(=O)[O-])[C@H](OC(=O)CCC)[C@H]1NS(=O)(=O)[O-].[Na+].[Na+].[Na+].[Na+].[Na+].[Na+].[Na+].[Na+].[Na+].[Na+].[Na+] (stereo in doubt; 3d)	10.3	–	9	0.21	0.36	1480	914	–	–	–	–
CCCC(=O)OC/C(=C\C(=O)[O-])O[C@H]1O[C@H](COS(=O)(=O)[O-])[C@@H](O[C@@H]2O[C@@H](C(=O)[O-])[C@@H](O[C@H]3O[C@H](COS(=O)(=O)[O-])[C@@H](O[C@@H]4O[C@@H](C(=O)[O-])[C@@H](O[C@H]5O[C@H](CS(=O)(=O)[O-])[C@@H](O)[C@H](OC(=O)CCC)[C@H]5NS(=O)(=O)[O-])[C@H](OC(=O)CCC)[C@H]4OS(=O)(=O)[O-])[C@H](OC(=O)CCC)[C@H]3NS(=O)(=O)[O-])[C@H](OC(=O)CCC)[C@H]2OS(=O)(=O)[O-])[C@H](OC(=O)CCC)[C@H]1NS(=O)(=O)[O-].[Na+].[Na+].[Na+].[Na+].[Na+].[Na+].[Na+].[Na+].[Na+].[Na+].[Na+] (stereo in doubt; 4k)	2	–	29.3	0.51	0.26	>980	>1923	–	–	–	–
CCCC(=O)OC/C(=C\C(=O)[O-])O[C@H]1O[C@H](COS(=O)(=O)[O-])[C@@H](O[C@@H]2O[C@@H](C(=O)[O-])[C@@H](O[C@H]3O[C@H](COS(=O)(=O)[O-])[C@@H](O[C@@H]4O[C@@H](C(=O)[O-])[C@@H](O[C@H]5O[C@H](CS(=O)(=O)[O-])[C@@H](O)[C@H](OC(=O)CCC)[C@H]5NS(=O)(=O)[O-])[C@H](OC(=O)CCC)[C@H]4OS(=O)(=O)[O-])[C@H](OC(=O)CCC)[C@H]3NS(=O)(=O)[O-])[C@H](OC(=O)CCC)[C@H]2OS(=O)(=O)[O-])[C@H](OC(=O)CCC)[C@H]1NS(=O)(=O)[O-].[Na+].[Na+].[Na+].[Na+].[Na+].[Na+].[Na+].[Na+].[Na+].[Na+].[Na+] (stereo in doubt; 4e)	43.7	–	4.5	0.95	0.07	>526	>7142	–	–	–	–
O=C([O-])/C=C(\COC(=O)CCC(=O)[O-])OC1OC(COS(=O)(=O)[O-])C(OC2OC(C(=O)[O-])C(OC3OC(COS(=O)(=O)[O-])C(OC4OC(C(=O)[O-])C(OC5OC(COS(=O)(=O)[O-])C(O)C(OC(=O)CCC(=O)[O-])C5NS(=O)(=O)[O-])C(OC(=O)CCC(=O)[O-])C4OS(=O)(=O)[O-])C(OC(=O)CCC(=O)[O-])C3NS(=O)(=O)[O-])C(OC(=O)CCC(=O)[O-])C2OS(=O)(=O)[O-])C(OC(=O)CCC(=O)[O-])C1NS(=O)(=O)[O-].[Na+].[Na+].[Na+].[Na+].[Na+].[Na+].[Na+].[Na+].[Na+].[Na+].[Na+].[Na+].[Na+].[Na+].[Na+].[Na+].[Na+] (stereo not given)	–	–	3.1	–	–	>2500	>100	> 100	0.2	5	–
